The full list was thinned out, with hits kept by preference.
CHOP UPR activ: apoptotic UPR (CHOP) activation; 330,000 tested, 0.34% active; activation, % at 10 µM; CHO-CHOP luciferase reporter, luminescence; percent of tunicamycin response over DMSO baseline;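 active means at 10 µM dose, activation of 40% or more, normalized to positive control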
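Test system: CHO-CHOP cells, stable luciferase reporter of PERK-eIF2a-CHOP signalling | Quantity: 500 CHO-CHOP cells per well | Buffer or medium: F12 plus 10% serum | Compound dosing: 10 µM single point, 0.5% DMSO | Schedule: 6 h compound treatment, 37 °C | Signal: Luciferase luminescence | Control set: Tunicamycin high control, DMSO low control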
697 NFkB inh: inhibitors of the PMA/ionomycin-induced NF-kB reporter in 697 B cells; 697 B-cell NF-kB luciferase reporter, 16 h; 330,000 tested, 0.33% active; AID 435022; inhibition, % at 4 µM; in the data active means inhibition above about 35%
XBP1 UPR activ: activators of adaptive arm of unfolded protein response (XBP1) | AID 463104 | CHO-XBP1 luciferase reporter, IRE1-XBP1 UPR activation, luminescence; percent of tunicamycin response, DMSO as zero | activation, % at 20 µM | 330,000 tested, 0.33% active;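 active means versus positive control, 20 µM dose yields 30% or more activation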
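Material: CHO-XBP1 cells stably carrying IRE1-XBP1-driven luciferase reporter | Medium: F12 with 10% serum | Compound dosing: 20 µM single concentration, DMSO 1% | Incubation: Overnight seeding at 37 °C, 6 h compound treatment at 37 °C | Detection: Steady-Glo luminescence read | Read-out basis: % activation of reporter signal versus tunicamycin and DMSO controls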
CHOP inhibitor: inhibitors of CHOP induction in ER stress response; inhibition, % at 10 µM; 220,000 tested, 3.8% active; AID 2732; CHO-K1 CHOP-promoter luciferase, tunicamycin-induced, 15-18 h;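 active means compounds that reduced the stress-induced luciferase reporter signal by more than about 70% of percent inhibition, limit read from the data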
Jurkat NFkB inh: lowers PMA/ionomycin-induced NF-kB signal in Jurkat cells. PMA/ionomycin-induced NF-kB luciferase reporter, luminescence. inhibition, % at 4 µM. 330,000 tested, 0.53% active. AID 435003; in the data active means inhibition above about 50%
697 NFkB conf: lowers PMA/ionomycin-induced NF-kB signal in 697 B cells; shares compounds with 697 NFkB inh; 2,000 tested, 35% active; inhibition, % at 4 µM; 697 B-cell NF-kB luciferase, 16 h; in the data active means inhibition mostly above about 28%, no sharp cut-off; inactive means mostly below about 22%
A number is an active result; . = inactive; / = not tested or not shown.

SMILES	CHOP UPR activ	697 NFkB inh	XBP1 UPR activ	CHOP inhibitor	Jurkat NFkB inh	697 NFkB conf
CC1=CC(C)(C)Nc2ccc(OC(=O)c3cccnc3)cc21	.	66	.	.	.	62
Cc1c(CCCC(=O)O)sc(N)c1C(=O)c1cccc(C(F)(F)F)c1	.	.	.	/	.	/
O=C(NCCN1CCN(c2ccccc2)CC1)c1cccn2c(=O)c3ccccc3nc12	.	.	.	.	.	/
O=C(NN1CC(C(=O)OCc2ccc(Br)cc2)CC1=O)c1ccccc1 (centres undefined)	.	.	.	/	.	/
OC(CN1CCN(Cc2ccccc2)CC1)Cn1c2ccccc2c2ccccc21 (centres undefined)	.	.	.	.	.	/
CCCCOC(=O)c1ccc(NC(=S)NC(=O)c2ccco2)cc1	.	.	.	/	.	/
CCc1ccc2oc(-c3cccc(N)c3)nc2c1	.	.	.	.	.	.
CCOC(=O)N1CCN(S(=O)(=O)c2ccc(C(=O)Nc3nc4ccccc4s3)cc2)CC1	.	.	.	.	.	/
COc1cc(C[C@@H]2C(=O)OC[C@H]2Cc2ccc(OC)c(OC)c2)ccc1O	.	85	.	/	.	70
O=C1C(C2=NC(C(=O)O)C3C(=O)N(c4ccc(Cl)cc4)C(=O)C23)=C(O)c2ccccc21 (centres undefined)	.	.	.	.	.	/
N#Cc1cc(-c2ccccc2)nc(NN)n1	.	.	.	.	.	/
CCOC(=O)c1cc2c(=O)n3ccccc3nc2n(C)c1=NC(=O)c1c(-c2c(F)cccc2Cl)noc1C	.	48	.	/	.	.
CCOc1ccc(-c2nc(CN3CCCC(C(=O)N4CCOCC4)C3)c(C)o2)cc1 (centres undefined)	.	.	.	/	.	/
COc1ccc(CC(=O)Nc2ccccc2-c2ccccc2)cc1OC	.	.	.	/	.	/
CCOC(=O)[C@H]1[C@H]2COc3ccccc3[C@@H]2N2C(=O)c3ccc(C)cc3NC(=O)[C@@]12C	.	36	.	/	.	.
CCC(C)[C@H](NC(=O)N1CC(=O)Nc2ccccc21)C(=O)N1CCC[C@H]1C(=O)O (some centres undefined)	.	.	.	/	.	/
O=C1CC(c2ccc3c(c2)OCCO3)Oc2ccc([N+](=O)[O-])cc21 (centres undefined)	.	.	.	/	.	.
Cc1c(CCC(=O)NCCCn2ccnc2)c(=O)oc2c(C)c3oc4c(c3cc12)CCCC4	.	38	.	/	.	23
COc1cc2c(cc1OC)-c1cc(=Nc3c(C)cc(C)cc3C)n(C)c(=O)n1CC2	/	/	/	.	/	/
O=[N+]([O-])c1cc([N+](=O)[O-])c2cc3ccccc3nc2c1	.	.	.	/	.	/
Cc1nc(SCC(=O)Nc2cc(C)on2)c2c(=O)n(C)c(=O)n(C)c2n1	.	.	.	.	.	/
Cc1ccccc1C(=O)Nc1ccc2c(c1)CCCN2C(=O)c1cccs1	.	.	.	/	.	.
Cn1ccnc1SCC(=O)Nc1ccc(Br)cc1C(F)(F)F	.	.	.	/	.	/
Nc1nonc1-c1nc2ccccc2n1CC(=O)Nc1ccccc1	.	.	.	.	.	/
O=C(O)C(c1ccccc1)N1C(=O)/C(=C/c2cccs2)SC1=S (centres undefined)	.	.	.	.	.	/
SMILES	CHOP UPR activ	697 NFkB inh	XBP1 UPR activ	CHOP inhibitor	Jurkat NFkB inh	697 NFkB conf
O=[N+]([O-])c1ccc(-c2ccc(/C=N/Nc3nc(N4CCCC4)nc(N4CCCC4)n3)o2)cc1	.	.	.	.	.	/
Cc1cc(NC(=O)CSc2nc(-c3ccco3)cc(C(F)(F)F)n2)n(-c2ccccc2)n1	.	.	.	/	.	/
CCc1ccc(-c2nc(SCC(=O)N(C)C3CCS(=O)(=O)C3)n[nH]2)cc1 (centres undefined)	.	.	.	/	.	/
CCCN(CC(=O)Nc1ccccc1OC)C(=O)CSc1ccc(Br)cc1C	.	.	.	/	.	/
CNC(=O)CCc1nc(-c2ccc(C(C)(C)C)cc2)no1	.	84.3	.	93.5	.	72.2
Cc1nn2cc(-c3ccc(-c4ccccc4)cc3)nc2s1	.	.	.	.	.	.
CCCCn1c2c(c(=N)c3ccccc31)CCC2	.	44	.	.	.	46
CC1=CC(C)(C)Nc2ccc(OC(=O)C(C)N3C(=O)c4ccccc4C3=O)cc21 (centres undefined)	.	67	.	.	.	55
COc1ccc(-c2noc(CCCC(=O)Nc3ccc(C(N)=O)cc3)n2)cc1	.	78.0	.	82.2	.	44.7
